Measurements published in ChEMBL document CHEMBL1800044, “Structure-based design of novel boronic acid-based inhibitors of autotaxin” (J Med Chem, 2011).

Biological target: Autotaxin (Homo sapiens, UniProt Q13822)
Experiment: Inhibition of 6x-histidine-tagged human recombinant ATX expressed in HEK293 cells assessed as choline release using lysophosphatidylcholine as substrate after 4 hrs by choline release assay
In short: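 Recombinant ATX at 10 nM final (~20 nM in enzyme half) in 50 mM Tris-HCl pH 7.4, 0.01% Triton X-100, inhibitor added in DMSO. LPC (18:1) at 40 μM final, buffer with 10 mM MgCl2 and 10 mM CaCl2. Ten concentrations, 0.01–30 μM. Controls were DMSO alone and LPC without enzyme.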

| SMILES | IC50 |
| --- | --- |
| O=C(Nc1ccc(B(O)O)cc1)c1ccc(/C=C2\SC(=O)N(Cc3ccc(F)cc3)C2=O)cc1 | 147 nM |
| O=C(NCc1ccc(B(O)O)cc1)c1ccc(/C=C2\SC(=O)N(Cc3ccc(F)cc3)C2=O)cc1 | 71 nM |
| O=C(Nc1ccc(/C=C2\SC(=O)N(Cc3ccc(F)cc3)C2=O)cc1)c1ccc(B(O)O)cc1 | 10 nM |
| O=C1S/C(=C\c2ccc(NCc3ccc(B(O)O)cc3)cc2)C(=O)N1Cc1ccc(F)cc1 | 8.3 nM |
| O=C1S/C(=C\c2ccc(/C=C/c3ccc(B(O)O)cc3)cc2)C(=O)N1Cc1ccc(F)cc1 | > 5000 nM |
| O=C1SC(Cc2ccc(OCc3ccc(B(O)O)cc3)cc2)C(=O)N1Cc1ccc(F)cc1 (centres undefined) | 25 nM |
| O=C1SC(Cc2ccc(OCc3ccc(B(O)O)cc3)cc2)C(O)N1Cc1ccc(F)cc1 (centres undefined) | 1590 nM |
| O=c1sc(Cc2ccc(OCc3ccc(B(O)O)cc3)cc2)cn1Cc1ccc(F)cc1 | 683 nM |
| O=C1N/C(=C\c2ccc(OCc3ccc(B(O)O)cc3)cc2)C(=O)N1Cc1ccc(F)cc1 | 26 nM |
| CN1C(=O)N(Cc2ccc(F)cc2)C(=O)/C1=C\c1ccc(OCc2ccc(B(O)O)cc2)cc1 | 5.3 nM |
| CN1C(=O)N(Cc2ccc(F)cc2)C(=O)/C1=C/c1ccc(OCc2ccc(B(O)O)cc2)cc1 | 6.7 nM |
| O=C1C/C(=C\c2ccc(OCc3ccc(B(O)O)cc3)cc2)C(=O)N1Cc1ccc(F)cc1 | 7.3 nM |
| O=C1[C@@H]2Cc3ccc(OCc4ccc(B(O)O)cc4)cc3CN2C(=O)N1Cc1ccc(F)cc1 | 55 nM |
| O=C1[C@H]2Cc3ccc(OCc4ccc(B(O)O)cc4)cc3CN2C(=O)N1Cc1ccc(F)cc1 | 59 nM |
